Screening results (PubChem BioAssay)
STAT3 blocker – STAT3 signaling inhibition; U3A cells, IL-6 STAT3-luciferase reporter, luminescence; host cell line lacks STAT1; inhibition, % at 5.5 µM; actives 0.89% (n = 190,000);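 active means inhibition above the mean inhibition across all screened compounds plus 3 SD, cut at about 44% in these data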;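 further: 0% = DMSO only wells and 100% = 100 µM nifuroxazide control wells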
NF-kB expr up – NF-kB expression increase, human neuronal cells; NF-kB reporter expression; active compounds read high; fold change at 12.5 µM; actives 1.6% (n = 190,000); AID 1239; in the data active means fold change above about 3.3
STAT1 blocker – reduces IFN-gamma driven STAT1 reporter signal; NIH 3T3 STAT1-luciferase reporter, luminescence; inhibition, % at 5.5 µM; actives 0.35% (n = 200,000); AID 920;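 active means inhibition above a set limit, the mean inhibition across all tested compounds plus 3 SD, cut at about 34% in these data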;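 further: 0% = IFN-gamma with DMSO and 100% = IFN-gamma with 300 µM nifuroxazide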
APP 5'UTR act – APP 5'UTR luciferase reporter activation; SH-SY5Y APP 5'UTR luciferase reporter, luminescence; zero percent = DMSO vehicle wells; activation, % at 2 µM; actives 1% (n = 190,000); AID 1276;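 active means activation above a set limit, based on mean plus 3 SD of controls, cut at about 140% in these data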
STAT1 activator – STAT1 signaling activation; NIH 3T3 STAT1-luciferase reporter, IFN-gamma, luminescence; 100% = IFN-gamma alone, no compound; activation (% of control), % at 5.5 µM; actives 2.6% (n = 200,000); AID 932;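 active means activation above the screen-wide mean activation plus 3 SD, cut at about 130% in these data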;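 further: raw ratio to IFN-gamma control signal so 100% means no change and 0% no light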
STAT3 activator – activators of IL-6 induced STAT3 signaling. actives 0.91% (n = 190,000). U3A cells, IL-6 STAT3-luciferase reporter, luminescence; 100% = signal with IL-6 EC80 alone. activation (% of control), % at 5.6 µM;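 active means activation above the screen-wide mean of compound activation plus 3 SD, cut at about 130% in these data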;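 further: 0% = background luminescence of wells with medium and substrate only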
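Material: STAT3-luciferase reporter U3A cells. Controls: IL-6-treated wells, 100% activation. Read-out: % activation versus median of IL-6-stimulated wells. Probe or stimulus: IL-6 stimulus at 33 ng/mL final. Timing: compound 1 h, then IL-6 6 h at 37 °C. Signal: reporter luminescence signal.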
STAT1 activ conf – confirmation of STAT1 signaling activators | actives 97% (n = 1,200) | NIH 3T3 STAT1-luciferase reporter, IFN-gamma potentiation, luminescence; 100% = IFN-gamma EC80 alone, no compound | activation (% of control), % at 5.7 µM | AID 1262 | shares compounds with STAT1 activator;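 active means activation above a set limit carried over from the earlier primary STAT1 screen, cut at about 140% in these data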;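 further: simple ratio to median IFN-gamma plus DMSO wells so 0% means no light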
NFkB act – NF-kappaB activation in STAT1 activator counter-screen | shares compounds with STAT1 activator | HEK293T NF-kB luciferase reporter, TNF-alpha stimulated, luminescence; 100% = TNF-alpha with vehicle only | activation (% of control), % at 5.7 µM | actives 43% (n = 1,200) | AID 1306;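 active means activation above the mean of solvent-only control wells plus 3 SD, set per campaign, cut at about 130% in these data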;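 further: TNF-alpha given at a submaximal dose yielding about 80% of full reporter signal; values are well signal over median control so 100% means no change and 0% no light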
STAT3 act STAT1c – counter-screen for STAT1 activators: human STAT3 activation; shares compounds with STAT1 activator; activation (% of control), % at 5.7 µM; actives 46% (n = 1,200); U3A cells STAT3-luciferase reporter, IL-6, luminescence; cells lack STAT1; 100 = IL-6 alone, no compound effect; AID 1316;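 active means activation above the solvent-only control well mean plus 3 SD, set per plate batch, cut at about 110% in these data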;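 further: 0% = no luminescence and 100% = median IL-6 plus DMSO wells; higher means more STAT3 reporter activation so hits are non-selective activators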
An asterisk follows results filed as active; · = no result shown. Rows were chosen to be rich in hits. Some 5.1% of all compounds tested hit in one or more screens of this group.

SMILES	STAT3 blocker	NF-kB expr up	STAT1 blocker	APP 5'UTR act	STAT1 activator	STAT3 activator	STAT1 activ conf	NFkB act	STAT3 act STAT1c
Cc1ccc2oc(-c3ccc(NC(=O)CC(C)C)cc3)nc2c1	1	2.4	-59	119	154*	105	212*	130	108
Cc1ccc(/C=C(\C#N)C(=O)Nc2ccccn2)o1	2	4.3*	-100	100	187*	103	205*	138*	111*
CCS(=O)(=O)N1Cc2ccccc2CC1C(=O)Nc1nc2ccccc2s1 (stereo not drawn)	22	0.91	-82	210*	174*	83	230*	123	119*
CC(=O)NC12CC3CC(C1)CC(C(=O)OCC(=O)c1ccc4c(c1)OCCO4)(C3)C2	-9	3.1	-67	156*	161*	111	212*	125	124*
Cc1cc(N2CCN(C(c3ccccc3)c3ccccc3)CC2)n2ncnc2n1	4	0.97	-7	-2	106	99	·	·	·
